pKi: −log10 of the molar value. Active and inactive are the calls of the source. The rule behind the calls is not given here.
Key:
[1] = target: T1, Ribonuclease pancreatic (Bos taurus) (UniProt P61823); assay: Inhibition of bovine pancreatic RNase A assessed as tRNA degradation at 0.50 mM after 2 hrs by precipitation assay
T1 sequence (whole entry): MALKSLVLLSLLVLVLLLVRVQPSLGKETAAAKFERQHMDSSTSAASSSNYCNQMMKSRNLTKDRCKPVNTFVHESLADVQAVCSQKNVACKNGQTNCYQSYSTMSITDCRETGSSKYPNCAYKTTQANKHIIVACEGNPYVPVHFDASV
In short: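 Bond precipitation method. RNase A with conjugate (1 mM stock) preincubated 2 h at 37 °C; aliquot added to tRNA (5 mg/ml) in Tris-HCl pH 7.5 with 5 mM EDTA and 0.5 mg/ml HSA, 30 min at 25 °C. Quenched with ice-cold 1.14 N perchloric acid/6 mM uranyl acetate, 30 min on ice, centrifuged; supernatant diluted, A260 compared to control.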

[2] = target: T1, Ribonuclease pancreatic (Bos taurus); assay: Inhibition of bovine pancreatic RNase A at 5 uM by fluorescence assay
In short: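 Fluorimetric titration, 1 cm cuvette, excitation 295 nm: 5 µM ligand in 20 mM phosphate pH 7.0 with 50 mM NaCl, RNase A added stepwise to a final 17.5 µM; change in emission intensity followed.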

[3] = target: T1, Ribonuclease pancreatic (Bos taurus); assay: Inhibition of bovine pancreatic RNase A assessed as tRNA degradation at 0.92 mM after 6 hrs using ethidium bromide staining by agarose gel-based assay
In short: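 RNase A (0.66 µM stock) preincubated with varying volumes of compound (0.92 mM stock) 6 h at 37 °C. Aliquots mixed with tRNA (5.0 mg/ml) and glycerol/bromophenol blue sample buffer, 30 min further incubation, then run on 1.1% agarose in TAE pH 8.0. Undegraded tRNA seen by ethidium bromide staining under UV.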

Ribonuclease pancreatic = target: T2, Ribonuclease pancreatic (Bos taurus, UniProt P61823); assay: Inhibition of bovine pancreatic RNase A by spectrophotometric assay
T2 sequence (P61823 whole entry): T1 sequence (whole entry)

[4] = target: T1, Ribonuclease pancreatic (Bos taurus); assay: Inhibition of bovine pancreatic RNase A assessed as change in pKa of His-12 by NMR spectroscopy
In short: (§1)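 RNase A H/D exchanged in D2O (50 °C, 20 min, lyophilized, three cycles), redissolved in D2O with 0.17 M NaCl and 0.5 mM DSS; ligand:enzyme molar ratio 5:1; pH* 3–8 set with DCl/NaOD, uncorrected. 1H NMR at 400 MHz, 22.5 °C, 100 scans, 2 s acquisition; His C-2 shifts vs DSS fitted to titration equations for pKa; pK2 used.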

[5] = target: T1, Ribonuclease pancreatic (Bos taurus); assay: Inhibition of bovine pancreatic RNase A assessed as change in pKa of His-105 by NMR spectroscopy; in short: as §1
[6] = target: T1, Ribonuclease pancreatic (Bos taurus); assay: Inhibition of bovine pancreatic RNase A assessed as change in pKa of His-119 by NMR spectroscopy; in short: as §1

| Compound | Activity [1] | Activity [2] | Activity [3] | pKi (Ribonuclease pancreatic) | Activity [4] | Activity [5] | Activity [6] |
| --- | --- | --- | --- | --- | --- | --- | --- |
| Cc1cn([C@H]2C[C@H](NC(=O)C(N)Cc3c[nH]c4ccccc34)[C@@H](CO)O2)c(=O)[nH]c1=O (stereo not given in full) | Active | Active | Active | – | – | – | – |
| Cc1cn([C@H]2C[C@H](NC(=O)C(N)Cc3ccc(O)cc3)[C@@H](CO)O2)c(=O)[nH]c1=O (stereo not given in full) | Active | – | Active | 3.35 | – | – | – |
| Nc1ccn([C@@H]2O[C@H](CO)[C@@H](O)[C@H]2OP(=O)(O)O)c(=O)n1 | – | – | – | 5.15 | – | – | – |
| Cc1cn([C@H]2C[C@H](NC(=O)C(N)CC(C)C)[C@@H](CO)O2)c(=O)[nH]c1=O (stereo not given in full) | – | – | – | – | inactive | inactive | inactive |

— ChEMBL document CHEMBL1154102, “Nucleoside-amino acid conjugates: An alternative route to the design of ribonuclease A inhibitors” (Bioorg Med Chem, 2009)
